Legend:
[1] = target: Fibroblast growth factor receptor 2 (Homo sapiens, UniProt P21802); experiment: Inhibition of cytoplasmic recombinant human His-tagged FGFR2 (403 to 822 residues) expressed in baculovirus using tyr4 peptide as substrate after 1 hr by FRET-based Z'-Lyte assay
[2] = target: Mast/stem cell growth factor receptor Kit (Homo sapiens, UniProt P10721); experiment: Inhibition of recombinant cytoplasmic human His-tagged KIT expressed in baculovirus using […] peptide as substrate after 1 hr by FRET-based Z'-Lyte assay
Mast/stem cell growth factor receptor Kit, sequence (P10721 whole entry): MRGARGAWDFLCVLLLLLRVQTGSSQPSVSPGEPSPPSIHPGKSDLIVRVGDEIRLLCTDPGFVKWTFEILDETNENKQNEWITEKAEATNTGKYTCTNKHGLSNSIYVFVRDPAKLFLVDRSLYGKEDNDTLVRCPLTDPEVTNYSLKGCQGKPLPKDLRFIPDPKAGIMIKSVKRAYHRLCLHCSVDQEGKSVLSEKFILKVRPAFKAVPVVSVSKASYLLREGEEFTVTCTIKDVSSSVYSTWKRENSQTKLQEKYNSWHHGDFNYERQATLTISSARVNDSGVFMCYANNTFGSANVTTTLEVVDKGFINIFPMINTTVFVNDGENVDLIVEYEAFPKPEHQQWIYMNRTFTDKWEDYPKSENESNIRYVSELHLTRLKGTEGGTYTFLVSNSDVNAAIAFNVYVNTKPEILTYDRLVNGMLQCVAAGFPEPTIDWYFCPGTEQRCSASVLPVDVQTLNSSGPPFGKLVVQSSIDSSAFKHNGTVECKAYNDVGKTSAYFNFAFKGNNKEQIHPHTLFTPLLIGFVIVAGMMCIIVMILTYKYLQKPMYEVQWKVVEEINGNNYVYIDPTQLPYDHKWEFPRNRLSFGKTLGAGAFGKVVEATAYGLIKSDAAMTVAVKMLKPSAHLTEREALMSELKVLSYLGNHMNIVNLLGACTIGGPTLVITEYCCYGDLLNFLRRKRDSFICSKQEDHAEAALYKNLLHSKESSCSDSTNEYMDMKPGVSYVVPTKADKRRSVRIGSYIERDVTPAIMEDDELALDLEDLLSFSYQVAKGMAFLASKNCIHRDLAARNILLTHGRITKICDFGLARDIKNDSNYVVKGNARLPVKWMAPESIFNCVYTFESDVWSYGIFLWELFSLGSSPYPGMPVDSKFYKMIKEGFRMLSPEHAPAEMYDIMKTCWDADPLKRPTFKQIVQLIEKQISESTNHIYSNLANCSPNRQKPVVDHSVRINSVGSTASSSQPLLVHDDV

[3] = target: T1, Macrophage colony-stimulating factor 1 receptor (Mus musculus) (UniProt P09581); experiment: Inhibition of CSF1R phosphorylation in mouse RAW264.7 cells preincubated for 6 hrs followed by CSF1 stimulation for 20 mins by Western blot analysis; format: cell-based
T1 sequence (whole entry): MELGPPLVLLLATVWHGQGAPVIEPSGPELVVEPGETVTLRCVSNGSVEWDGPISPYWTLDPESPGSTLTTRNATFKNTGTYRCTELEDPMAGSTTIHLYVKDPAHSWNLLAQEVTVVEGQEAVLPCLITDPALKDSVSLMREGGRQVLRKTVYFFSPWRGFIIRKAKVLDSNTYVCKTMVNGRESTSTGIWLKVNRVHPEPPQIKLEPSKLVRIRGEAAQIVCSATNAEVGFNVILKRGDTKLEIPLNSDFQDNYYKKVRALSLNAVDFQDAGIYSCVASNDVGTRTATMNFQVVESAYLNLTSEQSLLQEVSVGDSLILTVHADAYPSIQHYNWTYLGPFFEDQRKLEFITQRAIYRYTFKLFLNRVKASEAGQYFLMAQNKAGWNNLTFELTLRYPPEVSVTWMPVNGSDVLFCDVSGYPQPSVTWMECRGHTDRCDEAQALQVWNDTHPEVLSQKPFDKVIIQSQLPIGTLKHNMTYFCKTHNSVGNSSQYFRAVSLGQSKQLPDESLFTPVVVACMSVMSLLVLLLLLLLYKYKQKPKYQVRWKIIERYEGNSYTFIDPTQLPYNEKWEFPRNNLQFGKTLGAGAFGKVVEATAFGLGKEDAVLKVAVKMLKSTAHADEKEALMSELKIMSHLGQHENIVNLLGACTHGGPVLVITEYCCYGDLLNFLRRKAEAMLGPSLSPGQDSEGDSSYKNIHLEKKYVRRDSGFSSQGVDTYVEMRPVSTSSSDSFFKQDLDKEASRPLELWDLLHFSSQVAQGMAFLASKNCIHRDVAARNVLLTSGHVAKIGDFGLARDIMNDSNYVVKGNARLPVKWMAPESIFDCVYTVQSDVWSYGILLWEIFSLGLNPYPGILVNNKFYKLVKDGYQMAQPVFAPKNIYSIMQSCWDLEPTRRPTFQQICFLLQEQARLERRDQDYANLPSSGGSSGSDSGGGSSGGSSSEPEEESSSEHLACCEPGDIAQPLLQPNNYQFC
Method in brief: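 RAW264.7 cells were seeded, incubated overnight and treated 6 h with graded compound concentrations, then stimulated 20 min with CSF-1 (50 ng/mL). Lysates were run on 8−12% SDS-PAGE and immunoblotted for p-CSF1R (Tyr723), CSF1R, p-AKT, AKT and GAPDH. Bands were quantified and normalized to GAPDH. Mean ± SEM of at least three experiments.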

Homo sapiens [4] = species on record: Homo sapiens; experiment: Selectivity ratio of IC50 for recombinant human PDGFRbeta expressed in baculovirus to IC50 for recombinant human His-tagged CSF1R cytoplasmic domain (538 to 910 residues) expressed in baculovirus
RAW264.7 [5] = experiment: Antimigratory activity against mouse RAW264.7 cells assessed as inhibition of human LNCaP-MDV-CM mediated macrophage migration at 2.5 uM after 24 hrs by crystal violet staining based transwell assay relative to control; format: functional; conditions: RAW264.7, 24 h
Method in brief: (§1)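 RAW264.7 cells, (2−4) × 10^5, were placed serum-free in the upper insert of a transwell. The lower chamber held conditioned medium from LNCaP cells grown 48 h in 10% FBS RPMI 1640 with 10 μM MDV3100 or DMSO. Compound at 0.625–5.0 μM was added to the top chamber for 24 h at 37 °C. Migrated cells were fixed in methanol, stained with 0.25% crystal violet and counted in six random fields at 200×. Three independent experiments.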

[6] = target: Fibroblast growth factor receptor 1 (Homo sapiens, UniProt P11362); experiment: Inhibition of cytoplasmic recombinant human His-tagged FGFR1 (308 to 731 residues) expressed in baculovirus using tyr4 peptide as substrate after 1 hr by FRET-based Z'-Lyte assay
Fibroblast growth factor receptor 1, sequence (P11362 whole entry, the tested form may be a part): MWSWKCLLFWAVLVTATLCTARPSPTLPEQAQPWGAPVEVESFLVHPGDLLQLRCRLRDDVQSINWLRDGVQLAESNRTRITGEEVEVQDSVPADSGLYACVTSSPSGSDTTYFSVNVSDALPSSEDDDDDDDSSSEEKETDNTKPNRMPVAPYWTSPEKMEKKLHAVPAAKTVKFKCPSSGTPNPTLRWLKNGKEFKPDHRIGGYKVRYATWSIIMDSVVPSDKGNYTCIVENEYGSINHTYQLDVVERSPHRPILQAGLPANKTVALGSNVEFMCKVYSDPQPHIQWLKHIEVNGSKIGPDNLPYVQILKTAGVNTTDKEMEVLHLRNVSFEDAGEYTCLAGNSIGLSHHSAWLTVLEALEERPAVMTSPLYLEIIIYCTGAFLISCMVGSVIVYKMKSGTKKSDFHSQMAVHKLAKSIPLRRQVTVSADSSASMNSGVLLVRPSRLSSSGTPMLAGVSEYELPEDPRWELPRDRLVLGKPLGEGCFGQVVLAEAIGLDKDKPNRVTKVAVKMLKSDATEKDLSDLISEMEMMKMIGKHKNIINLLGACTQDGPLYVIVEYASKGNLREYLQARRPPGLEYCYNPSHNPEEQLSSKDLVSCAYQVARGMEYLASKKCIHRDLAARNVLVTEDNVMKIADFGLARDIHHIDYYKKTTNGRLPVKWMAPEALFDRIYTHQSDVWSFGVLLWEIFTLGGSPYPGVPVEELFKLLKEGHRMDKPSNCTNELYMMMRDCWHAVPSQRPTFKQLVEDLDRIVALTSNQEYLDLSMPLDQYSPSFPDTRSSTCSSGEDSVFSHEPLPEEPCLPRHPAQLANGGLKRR

[7] = AUC (0 to infinity) in Sprague-Dawley rat at 5 mg/kg, iv measured up to 72 hrs by LC/MS analysis; format: ADME, organism-based; set-up: dose 5 mg/kg, time infinity, route intravenous; conditions: in vivo
Method in brief: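 Male Sprague-Dawley rats, 4–6 weeks old, acclimatised 1 week, were dosed iv at 5 mg/kg or by oral gavage at 25 mg/kg. Vehicle was 2% DMSO, 4% EtOH, 4% castor oil, 90% H2O. Blood was drawn by orbital sinus puncture from 2 min to 72 h into heparinized tubes. Plasma was assayed by LC/MS with propranolol as internal standard. Three animals per group.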

RAW264.7 [8] = experiment: Antimigratory activity against mouse RAW264.7 cells assessed as inhibition of human LNCaP-MDV-CM mediated macrophage migration after 24 hrs by crystal violet staining based transwell assay; format: functional, cell-based; method in brief: as §1
RAW264.7 [9] = experiment: Inhibition of protumorigenic potential of mouse RAW264.7 cells assessed as abrogation of human LNCAP cell growth enhancement of macrophages at 0.016 uM co-cultured for 48 hrs by CCK8 assay relative to control; format: functional; conditions: RAW264.7, 48 h
Method in brief: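 LNCaP cells, (2−4) × 10^5, were seeded in the lower transwell chamber. After 2 h, (1−2) × 10^6 RAW264.7 cells were added in a 0.4 μm insert. Compound at 0.016–2.0 μM was added to the top chamber and cells were cocultured 48 h at 37 °C. LNCaP cells were then imaged and counted by CCK8. Run three times, each in triplicate.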

Homo sapiens [10] = species on record: Homo sapiens; experiment: Selectivity ratio of IC50 for recombinant cytoplasmic human GST-tagged PDGFRalpha expressed in baculovirus to IC50 for recombinant human His-tagged CSF1R cytoplasmic domain (538 to 910 residues) expressed in baculovirus
RAW264.7 [11] = experiment: Downregulation of MMP9 mRNA expression in mouse RAW264.7 cells after 48 hrs by qRT-PCR analysis relative to DMSO; format: functional, cell-based
Method in brief: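 RAW264.7 macrophages were treated 48 h with compound at 0.08, 0.4 or 2.0 μM, or DMSO vehicle. Total RNA was extracted with TRIzol and transcripts were quantified by qRT-PCR using gene-specific primers. Run three times, each in triplicate.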

[12] = target: Vascular endothelial growth factor receptor 2 (Homo sapiens) (UniProt P35968); experiment: Inhibition of human KDR (R787 to P1253 residues) expressed in mammalian expression system at 100 nM by KINOMEscan assay relative to control
Vascular endothelial growth factor receptor 2 (Homo sapiens), sequence (P35968 whole entry, the tested form may be a part): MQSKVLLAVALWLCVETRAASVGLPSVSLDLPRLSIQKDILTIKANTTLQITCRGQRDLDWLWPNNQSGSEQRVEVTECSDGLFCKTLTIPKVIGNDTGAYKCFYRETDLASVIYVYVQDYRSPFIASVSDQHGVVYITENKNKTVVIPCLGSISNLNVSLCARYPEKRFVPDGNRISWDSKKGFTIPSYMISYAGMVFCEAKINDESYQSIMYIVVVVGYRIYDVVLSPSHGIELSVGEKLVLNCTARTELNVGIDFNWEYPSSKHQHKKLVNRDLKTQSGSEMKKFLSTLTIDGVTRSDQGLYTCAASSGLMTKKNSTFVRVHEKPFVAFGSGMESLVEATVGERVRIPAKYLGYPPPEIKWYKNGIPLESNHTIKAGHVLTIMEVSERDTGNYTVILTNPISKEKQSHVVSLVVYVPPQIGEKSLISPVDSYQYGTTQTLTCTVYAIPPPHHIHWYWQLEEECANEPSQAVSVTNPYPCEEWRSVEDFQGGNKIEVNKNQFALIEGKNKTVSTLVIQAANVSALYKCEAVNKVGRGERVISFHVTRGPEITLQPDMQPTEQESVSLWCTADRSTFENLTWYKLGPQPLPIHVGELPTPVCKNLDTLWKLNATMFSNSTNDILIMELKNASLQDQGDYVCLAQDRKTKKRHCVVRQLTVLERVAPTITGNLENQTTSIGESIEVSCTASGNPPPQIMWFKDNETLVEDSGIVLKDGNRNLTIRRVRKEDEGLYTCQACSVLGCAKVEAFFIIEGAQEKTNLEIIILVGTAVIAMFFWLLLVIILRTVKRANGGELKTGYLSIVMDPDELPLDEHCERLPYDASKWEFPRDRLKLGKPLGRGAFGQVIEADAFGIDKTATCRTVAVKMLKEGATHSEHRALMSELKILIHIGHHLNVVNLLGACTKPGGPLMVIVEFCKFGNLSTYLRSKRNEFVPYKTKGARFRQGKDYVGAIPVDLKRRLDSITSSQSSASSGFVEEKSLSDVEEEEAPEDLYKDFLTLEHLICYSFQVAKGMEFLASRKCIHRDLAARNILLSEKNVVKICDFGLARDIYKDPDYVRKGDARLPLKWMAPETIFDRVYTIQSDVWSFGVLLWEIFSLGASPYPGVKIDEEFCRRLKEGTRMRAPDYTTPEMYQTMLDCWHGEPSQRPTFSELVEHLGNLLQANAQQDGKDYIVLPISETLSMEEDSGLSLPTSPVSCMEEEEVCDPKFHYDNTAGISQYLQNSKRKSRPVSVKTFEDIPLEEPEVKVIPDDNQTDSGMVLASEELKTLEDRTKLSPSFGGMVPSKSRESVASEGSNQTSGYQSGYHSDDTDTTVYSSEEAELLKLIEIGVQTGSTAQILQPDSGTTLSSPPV

[13] = target: Fibroblast growth factor receptor 4 (Homo sapiens, UniProt P22455); experiment: Inhibition of cytoplasmic recombinant human His-tagged FGFR4 ([…] residues) expressed in baculovirus using tyr4 peptide as substrate after 1 hr by FRET-based Z'-Lyte assay
Fibroblast growth factor receptor 4, sequence (P22455 whole entry): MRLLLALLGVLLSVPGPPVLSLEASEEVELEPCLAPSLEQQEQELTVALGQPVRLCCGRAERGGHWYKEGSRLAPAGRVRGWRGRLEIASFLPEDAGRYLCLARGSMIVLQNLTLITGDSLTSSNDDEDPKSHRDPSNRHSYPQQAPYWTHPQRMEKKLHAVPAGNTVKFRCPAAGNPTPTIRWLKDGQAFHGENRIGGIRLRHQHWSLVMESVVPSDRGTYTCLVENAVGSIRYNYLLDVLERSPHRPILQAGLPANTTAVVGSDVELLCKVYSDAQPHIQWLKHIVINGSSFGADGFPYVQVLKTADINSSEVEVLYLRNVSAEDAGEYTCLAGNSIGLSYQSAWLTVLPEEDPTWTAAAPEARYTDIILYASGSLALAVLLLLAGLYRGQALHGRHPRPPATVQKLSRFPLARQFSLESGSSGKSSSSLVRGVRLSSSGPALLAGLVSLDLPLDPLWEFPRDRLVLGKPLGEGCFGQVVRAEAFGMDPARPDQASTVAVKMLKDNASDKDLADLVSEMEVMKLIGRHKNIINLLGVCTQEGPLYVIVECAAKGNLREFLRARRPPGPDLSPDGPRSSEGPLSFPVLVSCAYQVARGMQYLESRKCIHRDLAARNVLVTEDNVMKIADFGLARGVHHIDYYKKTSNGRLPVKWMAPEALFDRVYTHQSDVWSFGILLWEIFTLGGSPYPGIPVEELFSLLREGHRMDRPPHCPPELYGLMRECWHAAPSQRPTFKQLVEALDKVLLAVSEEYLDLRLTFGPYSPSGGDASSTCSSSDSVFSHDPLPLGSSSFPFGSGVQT

Fibroblast growth factor receptor 2, sequence (P21802 whole entry, the tested form may be a part): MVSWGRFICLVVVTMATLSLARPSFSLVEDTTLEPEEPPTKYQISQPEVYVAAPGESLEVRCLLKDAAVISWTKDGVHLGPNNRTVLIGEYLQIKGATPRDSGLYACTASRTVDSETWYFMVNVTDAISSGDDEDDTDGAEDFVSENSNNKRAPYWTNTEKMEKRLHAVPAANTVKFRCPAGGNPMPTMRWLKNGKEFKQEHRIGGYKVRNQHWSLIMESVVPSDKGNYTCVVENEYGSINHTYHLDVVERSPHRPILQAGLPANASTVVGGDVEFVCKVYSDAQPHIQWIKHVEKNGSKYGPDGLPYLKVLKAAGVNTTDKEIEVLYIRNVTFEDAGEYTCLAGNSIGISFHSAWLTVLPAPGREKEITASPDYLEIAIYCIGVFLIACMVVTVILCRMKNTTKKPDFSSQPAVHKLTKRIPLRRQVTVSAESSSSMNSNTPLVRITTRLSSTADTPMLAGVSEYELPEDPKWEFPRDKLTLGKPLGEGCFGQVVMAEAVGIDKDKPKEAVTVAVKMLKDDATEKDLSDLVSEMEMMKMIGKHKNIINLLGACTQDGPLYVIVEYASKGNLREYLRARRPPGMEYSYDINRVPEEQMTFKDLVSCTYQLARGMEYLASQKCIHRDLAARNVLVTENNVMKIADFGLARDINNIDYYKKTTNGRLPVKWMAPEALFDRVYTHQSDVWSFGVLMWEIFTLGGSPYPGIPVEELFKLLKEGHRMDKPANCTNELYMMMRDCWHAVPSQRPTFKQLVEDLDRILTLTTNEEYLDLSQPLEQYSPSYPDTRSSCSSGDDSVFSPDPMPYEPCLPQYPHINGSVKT

Compound: CCC(=O)N1CC[C@H](N2C(=O)N(c3cc(OC)ccc3Cl)Cc3cnc(Nc4ccc(N5CCN(C6COC6)CC5)c(C)c4)nc32)C1
- IC50 [1]: 27 nM
- IC50 [2]: 30 nM
- inhibition [3]: Dose-dependent effect
- Ratio IC50 (Homo sapiens [4]): 10 to 35
- inhibition at 2.5 µM (RAW264.7 [5]): 60.6%
- IC50 [6]: 10 nM
- AUC(0-inf) [7]: 2910 ng·h/mL
- inhibition (RAW264.7 [8]): Dose-dependent effect
- inhibition at 0.016 µM (RAW264.7 [9]): 63.4%
- Ratio IC50 (Homo sapiens [10]): 10 to 35
- Activity (RAW264.7 [11]): Dose-dependent effect
- inhibition [12]: > 90%
- IC50 [13]: 167 nM

Source: ChEMBL document CHEMBL4033795, “Design, Synthesis, and Structure-Activity Relationship Study of 2-Oxo-3,4-dihydropyrimido[4,5- d]pyrimidines as New Colony Stimulating Factor 1 Receptor (CSF1R) Kinase Inhibitors” (J Med Chem, 2018)
